How the values were obtained:
Assay type in all cases: functional
Plasmodium falciparum = assay: Antimalarial activity against Plasmodium falciparum NF54 infected in human serum at 20 ug/ml after 48 hrs by fluorometric method
Method in brief: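 Asynchronous P. falciparum NF54 at 1.5–2% parasitemia, 5% hematocrit in RPMI with 10% human serum, exposed 48 h at 37 °C under 90% N2/5% CO2/5% O2 at the stated concentration; parasite DNA stained with ethidium bromide after proteinase K lysis; viability % = (Flu treated − medium)/(Flu untreated − medium) ×100; triplicate.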

MDA-MB-468 = assay: Cytotoxicity against human MDA-MB-468 cells after 48 hrs by SRB assay; settings: MDA-MB-468, 48 h
Method in brief: (§1)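 NCI 60-cell-line screen. Cells preincubated 24 h at 37 °C, 5% CO2; time-zero plates TCA-fixed. Compounds dissolved in DMSO and tested at five concentrations (100, 10, 1.0, 0.1, 0.01 µM) for 48 h continuous exposure. Adherent cells fixed with cold TCA (10% final), then SRB stained; absorbance at 515 nm. GI50, TGI and LC50 calculated from growth relative to time-zero and untreated controls.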

BT-549 = assay: Cytotoxicity against human BT549 cells after 48 hrs by SRB assay; settings: BT-549, 48 h; method in brief: as §1
T47D = assay: Cytotoxicity against human T47D cells after 48 hrs by SRB assay
Method in brief: (§2)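 NCI 60-cell screen. Cells grew 24 h (37 °C, 5% CO2) before compound was added. Compounds were in DMSO and diluted in medium with gentamicin, then tested at five levels (100, 10, 1.0, 0.1, 0.01 µM) with 48 h continuous exposure. Adherent cells were fixed with TCA (10% final) and stained with 0.4% SRB, absorbance read at 515 nm. A time-zero plate was included. LC50 is the concentration giving 50% loss of protein relative to time zero.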

Hs-578T = assay: Cytotoxicity against human Hs578T cells after 48 hrs by SRB assay; method in brief: as §1
MDA-MB-231 = assay: Cytotoxicity against human MDA-MB-231 cells after 48 hrs by SRB assay; settings: MDA-MB-231, 48 h; method in brief: as §1
PC-3 = assay: Cytotoxicity against human PC3 cells after 48 hrs by SRB assay; settings: PC-3, 48 h; method in brief: as §1
SN12C = assay: Cytotoxicity against human SN12C cells after 48 hrs by SRB assay; method in brief: as §1
CAKI-1 = assay: Cytotoxicity against human Caki1 cells after 48 hrs by SRB assay; settings: CAKI-1, 48 h; method in brief: as §1
ACHN = assay: Cytotoxicity against human ACHN cells after 48 hrs by SRB assay; settings: for CC50: read-out: LC50 (the source's name); method in brief: as §1
NCI/ADR-RES = assay: Cytotoxicity against human NCI/ADR-RES cells after 48 hrs by SRB assay; settings: for CC50: read-out: LC50 (the source's name); method in brief: as §1
IGROV-1 = assay: Cytotoxicity against human IGROV1 cells after 48 hrs by SRB assay; settings: IGROV-1, 48 h; method in brief: as §1
UACC-62 = assay: Cytotoxicity against human UACC62 cells after 48 hrs by SRB assay; settings: UACC-62, 48 h; for CC50: read-out: LC50 (the source's name); method in brief: as §2
UACC-257 = assay: Cytotoxicity against human UACC257 cells after 48 hrs by SRB assay; settings: UACC-257, 48 h; method in brief: as §2
SK-MEL-2 = assay: Cytotoxicity against human SK-MEL-2 cells after 48 hrs by SRB assay; settings: SK-MEL-2, 48 h; method in brief: as §1
MDA-MB-435 = assay: Cytotoxicity against human MDA-MB-435 cells after 48 hrs by SRB assay; settings: MDA-MB-435, 48 h; method in brief: as §1
LOX IMVI = assay: Cytotoxicity against human LOXIMVI cells after 48 hrs by SRB assay; method in brief: as §1
SNB-75 = assay: Cytotoxicity against human SNB75 cells after 48 hrs by SRB assay; settings: SNB-75, 48 h; method in brief: as §2
SF-539 = assay: Cytotoxicity against human SF539 cells after 48 hrs by SRB assay; settings: SF-539, 48 h; for CC50: read-out: LC50 (the source's name); method in brief: as §1
SF-295 = assay: Cytotoxicity against human SF295 cells after 48 hrs by SRB assay; settings: SF-295, 48 h; method in brief: as §1
SF-268 = assay: Cytotoxicity against human SF268 cells after 48 hrs by SRB assay; settings: SF-268, 48 h; method in brief: as §1
HCT-15 = assay: Cytotoxicity against human HCT15 cells after 48 hrs by SRB assay; settings: HCT-15, 48 h; method in brief: as §1
HT-29 = assay: Cytotoxicity against human HT-29 cells after 48 hrs by SRB assay; settings: HT-29, 48 h; method in brief: as §1
HCT-116 = assay: Cytotoxicity against human HCT116 cells after 48 hrs by SRB assay; settings: HCT-116, 48 h; method in brief: as §1
HCC 2998 = assay: Cytotoxicity against human HCC2998 cells after 48 hrs by SRB assay; settings: HCC 2998, 48 h; method in brief: as §1
NCI-H522 = assay: Cytotoxicity against human NCI-H522 cells after 48 hrs by SRB assay; settings: NCI-H522, 48 h; for CC50: read-out: LC50 (the source's name); method in brief: as §1
NCI-H226 = assay: Cytotoxicity against human NCI-H226 cells after 48 hrs by SRB assay; settings: NCI-H226, 48 h; method in brief: as §1
NCI-H23 = assay: Cytotoxicity against human NCI-H23 cells after 48 hrs by SRB assay; settings: NCI-H23, 48 h; for CC50: read-out: LC50 (the source's name); method in brief: as §1
HOP-92 = assay: Cytotoxicity against human HOP92 cells after 48 hrs by SRB assay; settings: HOP-92, 48 h; method in brief: as §1
HOP-62 = assay: Cytotoxicity against human HOP62 cells after 48 hrs by SRB assay; settings: HOP-62, 48 h; method in brief: as §1
SR = assay: Cytotoxicity against human SR cells after 48 hrs by SRB assay; method in brief: as §2
RPMI-8226 = assay: Cytotoxicity against human RPMI8226 cells after 48 hrs by SRB assay; settings: RPMI-8226, 48 h; method in brief: as §1
MOLT-4 = assay: Cytotoxicity against human MOLT4 cells after 48 hrs by SRB assay; settings: MOLT-4, 48 h; method in brief: as §1
CCRF-CEM = assay: Cytotoxicity against human CCRF-CEM cells after 48 hrs by SRB assay; method in brief: as §1
TK-10 = assay: Cytotoxicity against human TK10 cells after 48 hrs by SRB assay; settings: TK-10, 48 h; method in brief: as §2

COc1ccc(C2CC(c3cccc(Nc4ccnc5cc(Cl)ccc45)c3)=NN2C=O)cc1 (stereo not given)
inhibition at 20 µg/mL (Plasmodium falciparum): 4.1%
GI50 (MDA-MB-468): 0.21 µM
LC50 (MDA-MB-468): > 100 µM
GI50 (BT-549): 0.45 µM
LC50 (50% net cell kill vs time zero) (BT-549): 55.6 µM
GI50 (T47D): 0.53 µM
LC50 (concentration giving 50% cell kill relative to time zero) (T47D): > 100 µM
GI50 (Hs-578T): 0.36 µM
LC50 (50% net cell kill) (Hs-578T): > 100 µM
GI50 (MDA-MB-231): 3.19 µM
LC50 (concentration killing 50% of cells present at time zero) (MDA-MB-231): > 100 µM
GI50 (PC-3): 0.85 µM
LC50 (PC-3): > 100 µM
GI50 (SN12C): 0.78 µM
LC50 (50% net cell kill relative to time zero) (SN12C): > 100 µM
GI50 (CAKI-1): 0.33 µM
LC50 (CAKI-1): 100 µM
GI50 (ACHN): 0.87 µM
CC50 (ACHN): > 100 µM
GI50 (NCI/ADR-RES): 0.35 µM
CC50 (NCI/ADR-RES): > 100 µM
GI50 (IGROV-1): 1.44 µM
LC50 (concentration killing 50% of cells relative to time zero) (IGROV-1): > 100 µM
GI50 (UACC-62): 0.67 µM
CC50 (UACC-62): > 100 µM
LC50 (UACC-257): > 100 µM
GI50 (SK-MEL-2): 0.49 µM
LC50 (SK-MEL-2): > 100 µM
GI50 (MDA-MB-435): 0.14 µM
LC50 (MDA-MB-435): > 100 µM
GI50 (LOX IMVI): 0.58 µM
LC50 (LOX IMVI): 6.7 µM
GI50 (SNB-75): 0.33 µM
LC50 (50% net cell kill) (SNB-75): > 100 µM
GI50 (SF-539): 0.61 µM
CC50 (SF-539): 66.2 µM
GI50 (SF-295): 0.32 µM
LC50 (SF-295): > 100 µM
GI50 (SF-268): 2.56 µM
LC50 (SF-268): > 100 µM
GI50 (HCT-15): 0.44 µM
LC50 (concentration killing 50% of cells relative to time zero) (HCT-15): > 100 µM
GI50 (HT-29): 0.34 µM
LC50 (HT-29): > 100 µM
GI50 (HCT-116): 0.38 µM
LC50 (HCT-116): 38.1 µM
GI50 (HCC 2998): 1.32 µM
LC50 (HCC 2998): > 100 µM
GI50 (NCI-H522): 0.3 µM
CC50 (NCI-H522): > 100 µM
GI50 (NCI-H226): 41.6 µM
LC50 (50% lethal concentration) (NCI-H226): > 100 µM
GI50 (NCI-H23): 0.95 µM
CC50 (NCI-H23): > 100 µM
GI50 (HOP-92): > 100 µM
LC50 (concentration killing 50% of cells) (HOP-92): > 100 µM
GI50 (HOP-62): 0.66 µM
LC50 (50% lethal concentration) (HOP-62): > 100 µM
GI50 (SR): 0.24 µM
LC50 (SR): > 100 µM
GI50 (RPMI-8226): 16.7 µM
LC50 (concentration killing 50% of cells) (RPMI-8226): > 100 µM
GI50 (MOLT-4): 0.49 µM
LC50 (MOLT-4): > 100 µM
GI50 (CCRF-CEM): 0.68 µM
LC50 (concentration killing 50% of cells relative to time zero) (CCRF-CEM): > 100 µM

CC(=O)N1N=C(c2ccc(Nc3ccnc4cc(Cl)ccc34)cc2)CC1c1ccc(Cl)cc1 (stereo not given)
inhibition at 20 µg/mL (Plasmodium falciparum): 32.9%
GI50 (MDA-MB-468): 2.41 µM
LC50 (MDA-MB-468): > 100 µM
GI50 (BT-549): 5.4 µM
LC50 (50% net cell kill vs time zero) (BT-549): > 100 µM
GI50 (T47D): 1.57 µM
LC50 (concentration giving 50% cell kill relative to time zero) (T47D): > 100 µM
GI50 (Hs-578T): > 100 µM
LC50 (50% net cell kill) (Hs-578T): > 100 µM
GI50 (MDA-MB-231): > 100 µM
LC50 (concentration killing 50% of cells present at time zero) (MDA-MB-231): > 100 µM
GI50 (PC-3): 3.02 µM
LC50 (PC-3): > 100 µM
GI50 (TK-10): > 100 µM
LC50 (concentration giving 50% cell loss vs time zero) (TK-10): > 100 µM
GI50 (SN12C): 30.7 µM
LC50 (50% net cell kill relative to time zero) (SN12C): > 100 µM
GI50 (CAKI-1): > 100 µM
LC50 (CAKI-1): > 100 µM
GI50 (ACHN): 3.96 µM
CC50 (ACHN): > 100 µM
GI50 (NCI/ADR-RES): 3.04 µM
CC50 (NCI/ADR-RES): > 100 µM
GI50 (IGROV-1): > 100 µM
LC50 (concentration killing 50% of cells relative to time zero) (IGROV-1): > 100 µM
GI50 (UACC-62): 2.95 µM
CC50 (UACC-62): > 100 µM
GI50 (UACC-257): > 100 µM
LC50 (UACC-257): > 100 µM
GI50 (SK-MEL-2): > 100 µM
LC50 (SK-MEL-2): > 100 µM
GI50 (MDA-MB-435): 0.57 µM
LC50 (MDA-MB-435): > 100 µM
GI50 (LOX IMVI): 3.15 µM
LC50 (LOX IMVI): > 100 µM
LC50 (50% net cell kill) (SNB-75): > 100 µM
GI50 (SF-539): > 100 µM
CC50 (SF-539): > 100 µM
GI50 (SF-295): 3.58 µM
LC50 (SF-295): > 100 µM
GI50 (SF-268): 9.1 µM
LC50 (SF-268): > 100 µM
GI50 (HCT-15): 3.33 µM
LC50 (concentration killing 50% of cells relative to time zero) (HCT-15): > 100 µM
GI50 (HT-29): 5.4 µM
LC50 (HT-29): > 100 µM
GI50 (HCT-116): 38.8 µM
LC50 (HCT-116): > 100 µM
GI50 (HCC 2998): > 100 µM
LC50 (HCC 2998): > 100 µM
GI50 (NCI-H522): 5.05 µM
CC50 (NCI-H522): > 100 µM
GI50 (NCI-H226): > 100 µM
LC50 (50% lethal concentration) (NCI-H226): > 100 µM
GI50 (NCI-H23): > 100 µM
CC50 (NCI-H23): > 100 µM
GI50 (HOP-92): > 100 µM
LC50 (concentration killing 50% of cells) (HOP-92): > 100 µM
GI50 (HOP-62): > 100 µM
LC50 (50% lethal concentration) (HOP-62): > 100 µM
GI50 (SR): 0.61 µM
LC50 (SR): > 100 µM
GI50 (MOLT-4): 2.42 µM
LC50 (MOLT-4): > 100 µM

Source: ChEMBL document CHEMBL2417469, “Synthesis of novel analogs of 2-pyrazoline obtained from [(7-chloroquinolin-4-yl)amino]chalcones and hydrazine as potential antitumor and antimalarial agents” (Eur J Med Chem, 2013)
